Laboratory results from ChEMBL document CHEMBL1122415, “Folate antagonists. 20. Synthesis and antitumor and antimalarial properties of trimetrexate and related 6-[(phenylamino)methyl]-2,4-quinazolinediamines” (1983).
“And” between values parts separate entries of the source, which are not always exact repeats. Equal values may be shown once.

How the values were obtained:
Plasmodium berghei [1] = test: Antimalarial effect against trophozoite-induced Plasmodium berghei in mice (Mus musculus) at 20 mg/kg subcutaneous dose; assay type: functional
Plasmodium berghei [2] = test: Antimalarial effect against trophozoite-induced Plasmodium berghei in mice (Mus musculus) at 40 mg/kg subcutaneous dose; assay type: functional
L1210 = test: Molar concentration required to reduce the number of L1210 cells by 50% after incubation for 2 days; assay type: functional, Mus musculus; conditions: read-out: ID50 (the source's name)
Procedure, shortened: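 L1210 leukemia cells in tissue culture exposed to drug for 2 days. ID50 is the molar concentration that reduces L1210 cell number by 50%. Mithramycin is the reference drug.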

Plasmodium berghei [3] = test: Antimalarial effect against trophozoite-induced Plasmodium berghei in mice (Mus musculus) after subcutaneous dose of 10 mg/kg; assay type: functional
Plasmodium berghei [4] = test: Antimalarial effect against trophozoite-induced Plasmodium berghei in mice (Mus musculus) after subcutaneous dose of 160 mg/kg; assay type: functional
Mus musculus [5] = species on record: Mus musculus; test: Daily dose required for 90% parasitaemia in trophozoite induced Plasmodium berghei in 21 mice; assay type: functional
Procedure, shortened: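 Oral suppressive test in mice against a normal drug-sensitive P. berghei strain. Drug given continuously in the diet for six consecutive days, with doses as free base equivalent. SD90 is the daily dose (mg/kg) giving 90% suppression of parasitemia versus control mice, estimated graphically on semilog paper.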

Plasmodium berghei [6] = test: Antimalarial effect against trophozoite-induced Plasmodium berghei in mice (Mus musculus) at 320 mg/kg subcutaneous dose; assay type: functional
Plasmodium berghei [7] = test: Antimalarial effect against trophozoite-induced Plasmodium berghei in mice (Mus musculus) at 80 mg/kg subcutaneous dose; assay type: functional
Mus musculus [8] = test: Antimalarial effect against trophozoite-induced Plasmodium berghei in mice (Mus musculus) after subcutaneous administration dose of 640 mg/kg; assay type: functional
Plasmodium berghei [9] = test: Antimalarial effect against trophozoite-induced Plasmodium berghei in mice (Mus musculus) at 5 mg/kg subcutaneous dose; assay type: functional
Mus musculus [10] = test: Antimalarial effect against trophozoite-induced Plasmodium berghei in mice (Mus musculus) after subcutaneous administration dose of 20 mg/kg; 2 survived after 60 days of postinfection; assay type: functional
Mus musculus [11] = test: Antimalarial effect against trophozoite-induced Plasmodium berghei in mice (Mus musculus) after subcutaneous administration dose of 2.5 mg/kg; assay type: functional
Mus musculus [12] = test: Antimalarial effect against trophozoite-induced Plasmodium berghei in mice (Mus musculus) after subcutaneous administration dose of 1.25 mg/kg; assay type: functional

SMILES	Delta MST (Plasmodium berghei [1])	Delta MST (Plasmodium berghei [2]; 40 mg/kg)	IC50 (L1210; Mus musculus, L1210, 48 h)	IC50 (L1210)	Delta MST (Plasmodium berghei [3])	Delta MST (Plasmodium berghei [4]; 160 mg/kg)	SD90 (Mus musculus [5])	Delta MST (Plasmodium berghei [2])	Delta MST (Plasmodium berghei [7]; 80 mg/kg)	Delta MST (Plasmodium berghei [1]; 20 mg/kg)	Delta MST (Plasmodium berghei [6]; 320 mg/kg)	Delta MST (Plasmodium berghei [9])	other results
CC(=O)O.COc1cc(NCc2ccc3nc(N)nc(N)c3c2)cc(OC)c1OC.O	0.7 days	0.7 days and 0.3 days	57 nM	87 nM	0.3 days	4.9 days and 4.5 days	62 mg/kg/day						Delta MST (Plasmodium berghei [6]): 7.9 days
CC(=O)N(Cc1ccc2nc(N)nc(N)c2c1)c1ccc(Cl)c(Cl)c1	1.3 days		300 nM	190 nM	0.9 days		>15.1 mg/kg/day	3.7 days	8.3 days and 3.7 days and 4.1 days				
CC(=O)O.Nc1nc(N)c2cc(CNc3cccc(Cl)c3)ccc2n1.O.O			46 nM	70 nM	0.3 days		8.5 mg/kg/day	1.7 days		0.7 days and 0.5 days	20.6 days and 16.4 days and 8.7 days		Delta MST (Mus musculus [8]): 9.9 days; Delta MST (Plasmodium berghei [7]): 3.3 days
CC(=O)O.Cc1c(CNc2ccc(Cl)c(Cl)c2)ccc2nc(N)nc(N)c12	15.9 days		8.4 nM	4.3 nM			0.33 mg/kg/day	29.8 days				8.6 days	Delta MST (Mus musculus [10]): 15.8 days; Delta MST (Mus musculus [11]; 2.5 mg/kg): 7.2 days and 4 days
Nc1nc(N)c2cc(CN(C=O)c3ccc4cc(Cl)ccc4c3)ccc2n1		1.5 days and 0.5 days	250 nM	150 nM		10.9 days and 4.1 days				0.5 days and 0.3 days	13.9 days and 13.7 days and 10.7 days		Delta MST (Mus musculus [8]): 16.9 days
CC(=O)O.Nc1nc(N)c2cc(CNc3ccc(Cl)cc3)ccc2n1.O.O	5.1 days		27 nM	35 nM			1.9 mg/kg/day	6.9 days	6.9 days and 5.1 days				Delta MST (Plasmodium berghei [4]): 9.9 days
CC(=O)O.Nc1nc(N)c2cc(CNc3ccc(Cl)c4ccccc34)ccc2n1.O			22 nM	13 nM								9.9 days	Delta MST (Mus musculus [10]; 20 mg/kg): 11.9 days and 12.6 days and 12.9 days; Delta MST (Mus musculus [12]): 1.7 days; Delta MST (Mus musculus [11]): 5.5 days; Delta MST (Plasmodium berghei [3]; 10 mg/kg): 10.3 days and 10.5 days and 10.7 days
CC(=O)O.Cc1c(CNc2cccc(Br)c2)ccc2nc(N)nc(N)c12.O		9.3 days and 11.2 days	4.4 nM	3.7 nM			0.2 mg/kg/day		21.8 days and 9.2 days	12.6 days and 11.2 days and 7.7 days		7.7 days	Delta MST (Mus musculus [12]): 0.5 days
CC(=O)O.Nc1nc(N)c2cc(CN(N=O)c3ccc(Cl)c4ccccc34)ccc2n1		2.9 days and 2.7 days	130 nM	170 nM	0.3 days	12.9 days and 13.1 days			5.7 days and 5.9 days	0.7 days and 0.5 days	14.7 days and 14.9 days		
Nc1nc(N)c2cc(CN(C=O)c3ccc(Cl)c(C(F)(F)F)c3)ccc2n1	0.3 days	1.5 days and 1.7 days			0.3 days	7.5 days and 6.3 days					12.5 days and 12.3 days		Delta MST (Mus musculus [8]): 9.9 days
CC(=O)O.Nc1nc(N)c2c(Cl)c(CNc3ccc(Cl)c(Cl)c3)ccc2n1.O												4.3 days	Delta MST (Mus musculus [12]): 2.9 days
Nc1nc(N)c2cc(N(Cc3ccc(Cl)c(Cl)c3)N=O)ccc2n1												2.9 days	Delta MST (Mus musculus [10]): 20.9 days; Delta MST (Plasmodium berghei [3]; 10 mg/kg): 7.5 days and 9.9 days
CC(=O)O.Cc1c(CNc2ccc(Cl)cc2)ccc2nc(N)nc(N)c12	20.9 days		1.9 nM				0.088 mg/kg/day					8.7 days	Delta MST (Mus musculus [11]): 0.7 days; Delta MST (Plasmodium berghei [3]; 10 mg/kg): 19.8 days and 25.9 days and 8.8 days
